Holding throughout (format): functional
For assay [1], the species on record is Mus musculus. The assay can be described thus: Cures is the number of survivors of the total treated mice (6) with advanced L-1210 leukemia, at 30 days. Summed up:
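Advanced L-1210 leukemia, with ip treatment on days 5, 9 and 13 relative to tumor inoculation.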

For assay [2], the species on record is Mus musculus. The assay can be described thus: Cures is the number of survivors of the total treated mice (8) with Colon 26, at 60 days.
The species entered for assay [3] is Mus musculus. The assay can be described thus: Cures is the number of survivors of the total treated mice (10) with B-16 melanoma, at 60 days. Summed up:
(§1)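 BDF1 mice were implanted ip with a homogenate from 0.05 g of B-16 melanoma and dosed ip on days 1-9. Cures are survivors over total at 60 days.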

Assay [4] deals with Mus musculus. The assay can be described thus: Percent increase in median life span of BDF1 mice with Colon 26 at dose 25 mg/kg administered intraperitoneally; 1, 5, 9 days of ip treatment relative to tumor inoculation. To be noted: BDF1, Colon 26, ip, 216 h, route intraperitoneal.
Assay [5] has as its system Mus musculus. The assay can be described thus: Percent increase in median life span of BDF1 mice with P-388 leukemia at dose 100 mg/kg administered intraperitoneally; 1, 5, 9 days of ip treatment relative to tumor inoculation. To be noted: BDF1, P388, ip, 216 h, route intraperitoneal. Summed up:
(§2)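 BDF1 or CDF1 mice given 10^6 ascitic leukemia cells ip, then dosed ip on days 1, 5 and 9. Read-out is percent increase in life span versus untreated controls. Cures were scored as survivors/total at 30 days; when cures reached 50% or more, the run was extended until a specific ILS could be calculated. T/C ≥125% counted as significant.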

For assay [6], the system named is Mus musculus. The assay can be described thus: Percent increase in median life span of BDF1 mice with advanced L-1210 leukemia at dose 200 mg/kg administered intraperitoneally; treatment day +2 iv. The conditions noted are these: L1210.
Assay [7] deals with Mus musculus. The assay can be described thus: Percent increase in median life span of BDF1 mice with advanced P-388 leukemia at dose 25 mg/kg administered intraperitoneally; 4, 8, 12 days of ip treatment relative to tumor inoculation. The conditions noted are these: P388, ip, 288 h, route intraperitoneal.
In assay [8] the test system is Mus musculus. The assay can be described thus: Percent increase in median life span of BDF1 mice with madison lung 109 leukemia administered intraperitoneally.
In assay [9] the test system is Mus musculus. The assay can be described thus: Percent increase in median life span of BDF1 mice with B-16 melanoma at dose 25 mg/kg administered intraperitoneally; 1-9 days of ip treatment relative to tumor inoculation. To be noted: BDF1, B16, ip, route intraperitoneal. The method in brief: (§3)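 BDF1 mice were implanted ip with a homogenate from 0.05 g of B-16 melanoma. Ip dosing ran on days 1-9, starting 24 h after implant, in dose-response studies following NCI protocols. The read-out was percent increase in life span (ILS). T/C ≥125% was taken as significant.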

For assay [10], the system named is Mus musculus. Briefly: Percent tumor inhibition at non-lethal dose was determined in BDF1 mice with madison lung 109 leukemia; 1, 5, 9 days of sc treatment relative to tumor inoculation.
The species entered for assay [11] is Mus musculus. The assay can be described thus: Cures is the number of survivors of the total treated mice (9) with P-388 leukemia, at 30 days. The method in brief:
(§4)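 BDF1 or CDF1 mice given 10^6 ascitic P-388 leukemia cells ip, then treated ip on days 1, 5 and 9. Cures are survivors over total treated at 30 days.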

For assay [12], the system named is Mus musculus. The assay can be described thus: Percent increase in median life span of BDF1 mice with P-388 leukemia at dose 12.5 mg/kg administered intraperitoneally. To be noted: BDF1, P388, ip, route intraperitoneal.
The test system of assay [13] is Mus musculus. The assay can be described thus: Percent increase in median life span of BDF1 mice with B-16 melanoma at dose 1.5 mg/kg administered intraperitoneally. The conditions noted are these: BDF1, B16, ip, route intraperitoneal. Summed up: as §3
For assay [14], the species on record is Mus musculus. Briefly: Anticancer activity measured as the number of survivors of the total treated mice with P-388 leukemia at 30 days. Summed up:
as §4

Assay [15] deals with Mus musculus. Briefly: Percent increase in median life span of BDF1 mice with P-388 leukemia at dose 300 mg/kg administered intraperitoneally. To be noted: BDF1, P388, ip, route intraperitoneal.
For assay [16], the system named is Mus musculus. Briefly: Percent increase in median life span of BDF1 mice with B-16 melanoma at dose 300 mg/kg administered intraperitoneally. To be noted: BDF1, B16, ip, route intraperitoneal. Summed up: as §3
The species named for assay [17] is Mus musculus. Briefly: Cures is the number of survivors of the total treated mice (12) with P-388 leukemia, at 30 days. The method in brief: as §4
For assay [18], the species on record is Mus musculus. The assay can be described thus: Cures is the number of survivors of the total treated mice (6) with L-1210 leukemia, at 30 days.
The species named for assay [19] is Mus musculus. Briefly: Cures is the number of survivors of the total treated mice (10) with advanced B-16 melanoma, at 30 days.
Assay [20] is filed under the species Mus musculus. Briefly: Cures is the number of survivors of the total treated mice (10) with Colon 26, at 60 days.
The test system of assay [21] is Mus musculus. The assay can be described thus: Percent increase in median life span of BDF1 mice with B-16 melanoma at dose 6.25 mg/kg administered intraperitoneally; 1-9 days of ip treatment relative to tumor inoculation. To be noted: BDF1, B16, ip, route intraperitoneal. The method in brief:
as §3

For assay [22], the system named is Mus musculus. Briefly: Percent increase in median life span of BDF1 mice with Colon 26 at dose 6.2 mg/kg administered intraperitoneally; 1, 5, 9 days of ip treatment relative to tumor inoculation. The conditions noted are these: BDF1, Colon 26, ip, 216 h, route intraperitoneal.
For assay [23], the system named is Mus musculus. Briefly: Percent increase in median life span of BDF1 mice with L-1210 leukemia at dose 3.1 mg/kg administered intraperitoneally; 1, 5, 9 days of ip treatment relative to tumor inoculation. The conditions noted are these: BDF1, L1210, ip, 216 h, route intraperitoneal. Summed up:
as §2

The test system of assay [24] is Mus musculus. Briefly: Percent increase in median life span of BDF1 mice with P-388 leukemia at dose 12.5 mg/kg administered intraperitoneally; range 90-100%; range 90-100%, 1, 5, 9 days of ip treatment relative to tumor inoculation. The conditions noted are these: BDF1, P388, ip, 216 h, route intraperitoneal. Summed up:
as §2

Assay [25] deals with Mus musculus. The assay can be described thus: Percent increase in median life span of BDF1 mice with advanced B-16 melanoma at dose 12.5 mg/kg administered intraperitoneally; 5, 9, 13 days of ip treatment relative to tumor inoculation. To be noted: BDF1, B16, ip, 312 h, route intraperitoneal.
For assay [26], the species on record is Mus musculus. Briefly: Cures is the number of survivors of the total treated mice (20) with B-16 melanoma, at 60 days. Summed up:
as §1

Assay [27] is filed under the species Mus musculus. The assay can be described thus: Cures is the number of survivors of the total treated mice (24) with P-388 leukemia, at 30 days. Summed up: as §4
The species named for assay [28] is Mus musculus. The assay can be described thus: Cures is the number of survivors of the total treated mice (26) with Colon 26, at 60 days.
For assay [29], the species on record is Mus musculus. Briefly: Cures is the number of survivors of the total treated mice (6) with P-388 leukemia, at 30 days. The method in brief: as §4
For assay [30], the system named is Mus musculus. Briefly: Cures is the number of survivors of the total treated mice (6) with advanced L-1210 leukemia, at 30 days; treatment day +2 iv. Summed up: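 Advanced L-1210 leukemia, treated iv once on day +2 relative to tumor inoculation.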
Assay [31] has as its system Mus musculus. Briefly: Percent increase in median life span of BDF1 mice with Colon 26 at dose 12.5 mg/kg administered intraperitoneally; 1, 5, 9 days of ip treatment relative to tumor inoculation. The conditions noted are these: BDF1, Colon 26, ip, 216 h, route intraperitoneal.
For assay [32], the system named is Mus musculus. The assay can be described thus: Percent increase in median life span of BDF1 mice with L-1210 leukemia at dose 25 mg/kg administered intraperitoneally; 1, 5, 9 days of ip treatment relative to tumor inoculation. The conditions noted are these: BDF1, L1210, ip, 216 h, route intraperitoneal. The method in brief:
as §2

The subject of assay [33] is Mus musculus. Briefly: Percent increase in median life span of BDF1 mice with advanced B-16 melanoma at dose 25 mg/kg administered intraperitoneally; 5, 9, 13 days of ip treatment relative to tumor inoculation. To be noted: B16, ip, 312 h, route intraperitoneal.
In assay [34] the test system is Mus musculus. The assay can be described thus: Percent increase in median life span of BDF1 mice with P-388 leukemia at dose 25 mg/kg administered intraperitoneally; 1, 5, 9 days of ip treatment relative to tumor inoculation. To be noted: BDF1, P388, ip, 216 h, route intraperitoneal. Summed up:
as §2

The subject of assay [35] is Mus musculus. The assay can be described thus: Percent increase in median life span of BDF1 mice with advanced L-1210 leukemia at dose 50 mg/kg administered intraperitoneally; treatment day +2 iv. To be noted: L1210.
Assay [36] deals with Mus musculus. The assay can be described thus: Percent increase in median life span of BDF1 mice with B-16 melanoma at dose 12 mg/kg administered intraperitoneally; Range 144-145%, 1-9 days of ip treatment relative to tumor inoculation. To be noted: BDF1, B16, ip, route intraperitoneal. The method in brief: as §3
The species entered for assay [37] is Mus musculus. The assay can be described thus: Cures is the number of survivors of the total treated mice (5) with L-1210 leukemia, at 30 days.
Assay [38] is filed under the species Mus musculus. Briefly: Cures is the number of survivors of the total treated mice (6) with P-388 leukemia, at 60 days.
Assay [39] relates to Mus musculus. Briefly: Percent increase in median life span of BDF1 mice with B-16 melanoma at dose 0.8 mg/kg administered intraperitoneally. To be noted: BDF1, B16, ip, route intraperitoneal. Summed up:
as §3

The subject of assay [40] is Mus musculus. The assay can be described thus: Percent increase in median life span of BDF1 mice with P-388 leukemia at dose 5 mg/kg administered intraperitoneally. The conditions noted are these: BDF1, P388, ip, route intraperitoneal.

Bounds are passed on as bounds.

For `CC1(C)CN=C(N/N=C/c2c3ccccc3c(/C=N/NC3=NCC(C)(C)CN3)c3ccccc23)NC1.Cl.Cl`, the Cures in assay [1] amounted to 0; in assay [2], 0; in assay [3], 4. The increase in life span (ILS) at 25 mg/kg amounted to 153% in assay [4], 88% in assay [7] and 143% in assay [9]. The molecule also returned an ILS at 100 mg/kg in assay [5] of 205%. Also, the ILS at 200 mg/kg in assay [6] was 29%. Further, the ILS in assay [8] is recorded as <25%. This molecule also registered an Inhibition in assay [10] of 31%.
In the case of `C(=N\NC1=NCC2(CC2)CN1)/c1c2ccccc2c(/C=N/NC2=NCC3(CC3)CN2)c2ccccc12.Cl.Cl`, the Cures was determined as 1 in [11] and 4 in assay [3]. Besides, the ILS at 12.5 mg/kg in [12] is 100%. Also, in assay [13], the increase in lifespan (ILS) at 1.5 mg/kg was 127%.
With `N/C(S)=N/N=C/c1c2ccccc2c(/C=N/N=C(\N)S)c2ccccc12`, the Cures in [14] was 0. Besides, the ILS at 300 mg/kg is 71% in [15] and 0% in assay [16].
In the case of `Cl.Cl.Clc1ccc2c(/C=N/NC3=NCCN3)c3ccccc3c(/C=N/NC3=NCCN3)c2c1`, the Cures was 2 in assay [17]; 0 in assay [18]; 0 in [19]; 4 in [3]; 1 in assay [20]. This molecule also showed an ILS at 6.25 mg/kg in [21] of 206%. Further, the ILS at 6.2 mg/kg in [22] is 100%. Also, in assay [23], the increase in life span (ILS) at 3.1 mg/kg turned out to be 37%. Moreover, the ILS at 12.5 mg/kg came to 95% in assay [24] and 32% in [25].
On to `C/N=C(\N)N/N=C/c1c2ccccc2c(/C=N/N/C(N)=N/C)c2ccccc12`, for which the Cures came to 8 in assay [26]; 6 in assay [27]; 2 in assay [28]; 1 in assay [29]; 5 in assay [19]; 0 in assay [30]. The Cures in assay [37] stood at 0. Besides, in assay [31], the ILS at 12.5 mg/kg came out at 129%. Also, the ILS at 25 mg/kg in assay [32] worked out at 62%; in assay [33], 62%; in assay [34] it was 157%; in assay [7], 108%. In addition, the ILS at 50 mg/kg in assay [35] was determined as 50%. The molecule further registered an ILS in assay [8] of 53%. In assay [36], this molecule yielded an ILS at 12 mg/kg of 145%. This molecule returned an Inhibition in [10] of 89%.
Consider `COc1cccc2c1C(=O)c1c(O)c3c(c(O)c1C2=O)C[C@@](O)(C(=O)CO)C[C@@H]3O[C@H]1C[C@H](N)[C@H](O)[C@H](C)O1` [DOXORUBICIN], for which the figures for the Cures in [26] and in [38] were 18 and 1, respectively. In [39], the ILS at 0.8 mg/kg turned out to be 275%. Also, the increase in life span (ILS) at 5 mg/kg in assay [40] was found to be 159%.

As a reminder, the ILS is the gain in survival time of treated over control animals, in per cent. A low value points to little gain in survival. As usually defined, the Inhibition is the change of the read-out against control, counted positive when it falls. Low values mean a weak effect, high ones a strong effect.

Values taken from ChEMBL document CHEMBL1122207, “Antitumor agents. 2. Bisguanylhydrazones of anthracene-9,10-dicarboxaldehydes” (1982).
